# Reference: ChEMBL document CHEMBL4011621, “A Novel Series of Highly Potent Small Molecule Inhibitors of Rhinovirus Replication” (J Med Chem, 2017)
# System: rhinovirus B14
# Assay: Antiviral activity against Human rhinovirus B14 infected in human H1HeLa cells assessed as protection against virus induced cytopathic effect after 3 days by MTT assay
# Assay type: functional, cell-based
# Conditions: Rhinovirus B, H1-HeLa, 72 h
row,Structure (SMILES),EC50 [µM]
1,CCOC(=O)c1cc2ccc(Oc3ccncc3)cc2s1,> 42.4
2,CCOC(=O)c1cc2cc(Oc3ccnc(C(=O)NC)c3)ccc2cc1O,> 100
3,CCOC(=O)c1sc2cc(Oc3ccnc(C(=O)NC)c3)ccc2c1N,> 0.11
4,CCOC(=O)c1cc2ccc(Oc3ccnc(C(=O)NC)c3)cc2o1,> 100
5,CCOC(=O)c1cc2ccc(O)cc2s1,> 52.3
6,CNC(=O)c1cc(Oc2ccc3cc(C(=O)OC)sc3c2)ccn1,> 100
7,CNC(=O)c1cc(Oc2ccc3c(C)c(C(=O)OCc4ccccc4)sc3c2)ccn1,> 18.8
8,CCOC(=O)c1cc2ccc(OC)cc2s1,> 70.9
9,CCOC(=O)c1cc2ccc(Oc3ccccc3)cc2s1,68.6
10,CNC(=O)c1ccc(Oc2ccc3c(C)c(C(=O)OC(C)C)sc3c2)cn1,> 7.6
11,CCOC(=O)c1sc2cc(Oc3ccnc(C(=O)NC)c3)ccc2c1Cl,11.7

# System: rhinovirus A21
# Assay: Antiviral activity against Human rhinovirus A21 infected in human H1HeLa cells assessed as protection against virus induced cytopathic effect after 3 days by MTT assay
# Assay type: functional, cell-based
# Conditions: Rhinovirus A, H1-HeLa, 72 h
# In short: (§1)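 CPE-reduction assay in H1HeLa cells plated 2 d before. Equal volumes of virus and compound were added and held at 33 °C for 3 d under CO2. Supernatant was removed, then MTT was added for 1 h at 37 °C. Formazan was dissolved and read at 540 nm against a 690 nm reference. Survival was scaled between uninfected untreated wells (100%) and virus-only wells (0%); mean ± SD, three experiments.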
row,Structure (SMILES),EC50 [µM]
1,CCOC(=O)c1cc2ccc(Oc3ccncc3)cc2s1,> 42.4
2,CCOC(=O)c1cc2cc(Oc3ccnc(C(=O)NC)c3)ccc2cc1O,0.41
3,CCOC(=O)c1sc2cc(Oc3ccnc(C(=O)NC)c3)ccc2c1N,> 0.11
4,CCOC(=O)c1cc2ccc(Oc3ccnc(C(=O)NC)c3)cc2o1,66
5,CCOC(=O)c1cc2ccc(O)cc2s1,> 52.3
6,CNC(=O)c1cc(Oc2ccc3cc(C(=O)OC)sc3c2)ccn1,75.6
7,CNC(=O)c1cc(Oc2ccc3c(C)c(C(=O)OCc4ccccc4)sc3c2)ccn1,0.55
8,CCOC(=O)c1cc2ccc(OC)cc2s1,> 70.9
9,CCOC(=O)c1cc2ccc(Oc3ccccc3)cc2s1,51.1
10,CNC(=O)c1ccc(Oc2ccc3c(C)c(C(=O)OC(C)C)sc3c2)cn1,3.3
11,CCOC(=O)c1sc2cc(Oc3ccnc(C(=O)NC)c3)ccc2c1Cl,1.7

# System: not listed separately
# Assay: Cytotoxicity against human H1HeLa cells assessed as decrease in cell viability after 3 days by MTT assay
# Assay type: cell-based, H1-HeLa
# Conditions: not given
row,Structure (SMILES),CC50 at 72 h [µM]
1,CCOC(=O)c1cc2ccc(Oc3ccncc3)cc2s1,42.4
2,CCOC(=O)c1cc2cc(Oc3ccnc(C(=O)NC)c3)ccc2cc1O,> 100
3,CCOC(=O)c1sc2cc(Oc3ccnc(C(=O)NC)c3)ccc2c1N,0.11
4,CCOC(=O)c1cc2ccc(Oc3ccnc(C(=O)NC)c3)cc2o1,> 100
5,CCOC(=O)c1cc2ccc(O)cc2s1,52.3
6,CNC(=O)c1cc(Oc2ccc3cc(C(=O)OC)sc3c2)ccn1,> 100
7,CNC(=O)c1cc(Oc2ccc3c(C)c(C(=O)OCc4ccccc4)sc3c2)ccn1,18.8
8,CCOC(=O)c1cc2ccc(OC)cc2s1,70.9
9,CCOC(=O)c1cc2ccc(Oc3ccccc3)cc2s1,> 100
10,CNC(=O)c1ccc(Oc2ccc3c(C)c(C(=O)OC(C)C)sc3c2)cn1,7.6
11,CCOC(=O)c1sc2cc(Oc3ccnc(C(=O)NC)c3)ccc2c1Cl,46.9

# System: not listed separately
# Assay: Antiviral activity against Human rhinovirus A71 infected in human H1HeLa cells assessed as protection against virus induced cytopathic effect after 3 days by MTT assay
# Assay type: functional, cell-based
# Conditions: Rhinovirus A, H1-HeLa, 72 h
# In short: as §1
row,Structure (SMILES),EC50 [nM]
1,CCOC(=O)c1cc2ccc(Oc3ccncc3)cc2s1,7300
2,CCOC(=O)c1cc2cc(Oc3ccnc(C(=O)NC)c3)ccc2cc1O,290
3,CCOC(=O)c1sc2cc(Oc3ccnc(C(=O)NC)c3)ccc2c1N,> 110
4,CCOC(=O)c1cc2ccc(Oc3ccnc(C(=O)NC)c3)cc2o1,1400
5,CCOC(=O)c1cc2ccc(O)cc2s1,8900
6,CNC(=O)c1cc(Oc2ccc3cc(C(=O)OC)sc3c2)ccn1,4600
7,CNC(=O)c1cc(Oc2ccc3c(C)c(C(=O)OCc4ccccc4)sc3c2)ccn1,1400
8,CCOC(=O)c1cc2ccc(OC)cc2s1,5100
9,CCOC(=O)c1cc2ccc(Oc3ccccc3)cc2s1,2800
10,CNC(=O)c1ccc(Oc2ccc3c(C)c(C(=O)OC(C)C)sc3c2)cn1,1700
11,CCOC(=O)c1sc2cc(Oc3ccnc(C(=O)NC)c3)ccc2c1Cl,2700

# System: not listed separately
# Assay: Selectivity index, ratio of CC50 for human H1HeLa cells to EC50 for Human rhinovirus B14 infected in human H1HeLa cells
# Assay type: toxicity, cell-based
# Conditions: read-out: Ratio CC50/EC50
# In short: (§2)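 H1HeLa cells plated 2 d ahead; virus plus compound (equal volumes) incubated 33 °C, 3 d, CO2. MTT 1 h at 37 °C, A540/A690. Survival scaled between uninfected untreated (100%) and virus-only (0%) wells to give EC50. CC50 = 50% cell death by MTT in H1HeLa. SI = CC50/EC50; at least three independent experiments.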
row,Structure (SMILES),selectivity ratio
1,CCOC(=O)c1cc2ccc(Oc3ccccc3)cc2s1,> 1.5
2,CCOC(=O)c1sc2cc(Oc3ccnc(C(=O)NC)c3)ccc2c1Cl,4

# System: not listed separately
# Assay: Selectivity index, ratio of CC50 for human H1HeLa cells to EC50 for Human rhinovirus A21 infected in human H1HeLa cells
# Assay type: toxicity, cell-based
# Conditions: read-out: Ratio CC50/EC50
# In short: as §2
row,Structure (SMILES),selectivity ratio
1,CCOC(=O)c1cc2cc(Oc3ccnc(C(=O)NC)c3)ccc2cc1O,> 240
2,CCOC(=O)c1cc2ccc(Oc3ccnc(C(=O)NC)c3)cc2o1,> 1.5
3,CNC(=O)c1cc(Oc2ccc3cc(C(=O)OC)sc3c2)ccn1,> 1.3
4,CNC(=O)c1cc(Oc2ccc3c(C)c(C(=O)OCc4ccccc4)sc3c2)ccn1,34
5,CCOC(=O)c1cc2ccc(Oc3ccccc3)cc2s1,> 2
6,CNC(=O)c1ccc(Oc2ccc3c(C)c(C(=O)OC(C)C)sc3c2)cn1,2.3
7,CCOC(=O)c1sc2cc(Oc3ccnc(C(=O)NC)c3)ccc2c1Cl,28

# System: not listed separately
# Assay: Selectivity index, ratio of CC50 for human H1HeLa cells to EC50 for Human rhinovirus A71 infected in human H1HeLa cells
# Assay type: toxicity, cell-based
# Conditions: read-out: Ratio CC50/EC50
# In short: as §2
row,Structure (SMILES),selectivity ratio
1,CCOC(=O)c1cc2ccc(Oc3ccncc3)cc2s1,5.8
2,CCOC(=O)c1cc2cc(Oc3ccnc(C(=O)NC)c3)ccc2cc1O,> 340
3,CCOC(=O)c1cc2ccc(Oc3ccnc(C(=O)NC)c3)cc2o1,> 71
4,CCOC(=O)c1cc2ccc(O)cc2s1,5.9
5,CNC(=O)c1cc(Oc2ccc3cc(C(=O)OC)sc3c2)ccn1,> 22
6,CNC(=O)c1cc(Oc2ccc3c(C)c(C(=O)OCc4ccccc4)sc3c2)ccn1,13
7,CCOC(=O)c1cc2ccc(OC)cc2s1,14
8,CCOC(=O)c1cc2ccc(Oc3ccccc3)cc2s1,> 36
9,CNC(=O)c1ccc(Oc2ccc3c(C)c(C(=O)OC(C)C)sc3c2)cn1,4.5
10,CCOC(=O)c1sc2cc(Oc3ccnc(C(=O)NC)c3)ccc2c1Cl,17

# System: Poliovirus 3
# Assay: Antiviral activity against Human poliovirus 3 infected in human HeLa cells assessed as protection against virus induced cytopathic effect after 2 days by MTT assay
# Assay type: functional, cell-based
# Conditions: Enterovirus C, 48 h
# In short: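 HeLa cells; MTT-based CPE reduction. Virus and compound added in equal volumes, incubated 37 °C for 2 d in CO2. Supernatant removed, MTT 1 h at 37 °C, formazan dissolved, absorbance 540 nm (690 nm reference). Uninfected untreated wells = 100% survival, virus-only = 0%. EC50 = 50% inhibition; means ± SD, three experiments.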
row,Structure (SMILES),EC50 [µM]
1,CCOC(=O)c1cc2ccc(Oc3ccncc3)cc2s1,> 43.9
2,CCOC(=O)c1cc2cc(Oc3ccnc(C(=O)NC)c3)ccc2cc1O,0.18
3,CCOC(=O)c1sc2cc(Oc3ccnc(C(=O)NC)c3)ccc2c1N,> 0.45
4,CCOC(=O)c1cc2ccc(Oc3ccnc(C(=O)NC)c3)cc2o1,> 100
5,CCOC(=O)c1cc2ccc(O)cc2s1,> 46.9
6,CNC(=O)c1cc(Oc2ccc3cc(C(=O)OC)sc3c2)ccn1,> 68.3
7,CNC(=O)c1cc(Oc2ccc3c(C)c(C(=O)OCc4ccccc4)sc3c2)ccn1,0.34
8,CCOC(=O)c1cc2ccc(OC)cc2s1,13.1
9,CCOC(=O)c1cc2ccc(Oc3ccccc3)cc2s1,> 90.1
10,CNC(=O)c1ccc(Oc2ccc3c(C)c(C(=O)OC(C)C)sc3c2)cn1,> 12.9
11,CCOC(=O)c1sc2cc(Oc3ccnc(C(=O)NC)c3)ccc2c1Cl,> 45.6

# System: not listed separately
# Assay: Cytotoxicity aganist human HeLa cells assessed as decrease in cell viability after 2 days by MTT assay
# Assay type: cell-based
# Conditions: not given
row,Structure (SMILES),CC50 at 48 h [µM]
1,CCOC(=O)c1cc2ccc(Oc3ccncc3)cc2s1,43.9
2,CCOC(=O)c1cc2cc(Oc3ccnc(C(=O)NC)c3)ccc2cc1O,> 100
3,CCOC(=O)c1sc2cc(Oc3ccnc(C(=O)NC)c3)ccc2c1N,0.45
4,CCOC(=O)c1cc2ccc(Oc3ccnc(C(=O)NC)c3)cc2o1,> 100
5,CCOC(=O)c1cc2ccc(O)cc2s1,46.9
6,CNC(=O)c1cc(Oc2ccc3cc(C(=O)OC)sc3c2)ccn1,68.3
7,CNC(=O)c1cc(Oc2ccc3c(C)c(C(=O)OCc4ccccc4)sc3c2)ccn1,18.1
8,CCOC(=O)c1cc2ccc(OC)cc2s1,44.4
9,CCOC(=O)c1cc2ccc(Oc3ccccc3)cc2s1,90.1
10,CNC(=O)c1ccc(Oc2ccc3c(C)c(C(=O)OC(C)C)sc3c2)cn1,12.9
11,CCOC(=O)c1sc2cc(Oc3ccnc(C(=O)NC)c3)ccc2c1Cl,45.6

# System: not listed separately
# Assay: Selectivity index, ratio of CC50 for human HeLa cells to EC50 for human poliovirus 3 infected in human HeLa cells
# Assay type: toxicity, cell-based
# Conditions: read-out: Ratio CC50/EC50
# In short: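 SI = CC50/EC50 in HeLa cells. CC50 = 50% cell death by MTT. EC50 = 50% inhibition of PV3 CPE by MTT after 2 d at 37 °C, survival scaled to uninfected (100%) and virus-only (0%) wells. At least three independent experiments.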
row,Structure (SMILES),selectivity ratio
1,CCOC(=O)c1cc2cc(Oc3ccnc(C(=O)NC)c3)ccc2cc1O,> 560
2,CNC(=O)c1cc(Oc2ccc3c(C)c(C(=O)OCc4ccccc4)sc3c2)ccn1,53
3,CCOC(=O)c1cc2ccc(OC)cc2s1,3.4
